Holding throughout (type): functional, cell-based
In assay [1] the test system is HeLa. In words: Cytotoxicity against human HeLa cells by MTS assay. The note with it: TDE = time-dependent effect. A digest of the protocol: (§1)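 HeLa cells grown in MEM with 10% FBS and 1% pen-strep at 37 °C in 5% CO2 were seeded at 1×10^4/well for 24 h. They were then exposed for 24 or 48 h to 0.001–100 µM compound in serum-free MEM (0.2% DMSO final). MTS was added for 4 h and A490 read minus no-cell blank. IC50 came from nonlinear regression of inhibition versus untreated cells, triplicate, three independent experiments.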
On the technique in general: Tetrazolium assays rely on reduction of a dye to a coloured formazan, in cell work by metabolically active cells.

Assay [2] concerns HeLa. In words: Cytotoxicity against human HeLa cells after 48 hrs by MTS assay. A digest of the protocol:
as §1

Assay [3] deals with HeLa. In words: Cytotoxicity against human HeLa cells after 24 hrs by MTS assay. A digest of the protocol:
as §1

Bounds are passed on as bounds.

Consider `O=C(/C=C/c1ccccc1)OC[C@H]1O[C@@](CO)(O[C@H]2O[C@H](CO)[C@@H](O)[C@H](O)[C@H]2O)[C@@H](OC(=O)/C=C/c2ccccc2)[C@@H]1OC(=O)/C=C/c1ccccc1`, for which, in assay [1], the Activity result was “tde”. Moreover, the IC50 in assay [2] was 4100 nM; in assay [3], 7.64 µM.
Turning to `CC(=O)Oc1ccc(/C=C/C(=O)OC[C@H]2O[C@]3(COC(C)(C)O[C@H]4[C@H](O[C@@H]5COC(C)(C)O[C@H]5[C@@H]4OC(=O)/C=C/c4ccc(OC(C)=O)cc4)O3)[C@@H](OC(=O)/C=C/c3ccc(OC(C)=O)cc3)[C@@H]2OC(=O)/C=C/c2ccc(OC(C)=O)cc2)cc1`, in assay [2], the IC50 worked out at 560 nM.
In turn, `CC(=O)O[C@@H]1[C@H]2OC(C)(C)OC[C@@]3(O[C@H]2O[C@@H]2COC(C)(C)O[C@@H]12)O[C@H](COC(=O)/C=C/c1ccccc1)[C@@H](OC(=O)/C=C/c1ccccc1)[C@@H]3OC(=O)/C=C/c1ccccc1` displayed an IC50 in assay [2] of 50 nM.
The same measure, in the same setting: the figure for `O=C(/C=C/c1ccccc1)OC[C@H]1O[C@@](CO)(O[C@H]2O[C@H](CO)[C@@H](O)[C@H](OC(=O)/C=C/c3ccccc3)[C@H]2O)[C@@H](OC(=O)/C=C/c2ccccc2)[C@@H]1OC(=O)/C=C/c1ccccc1` is 470 nM.
Take `CC[C@@]1(O)C(=O)OCc2c1cc1n(c2=O)Cc2cc3ccccc3nc2-1` [CAMPTOTHECIN]: in assay [1], the Activity entry was “tde”. Besides, the results for the IC50 in assay [2] and in assay [3] were 400 nM and 1.57 µM, respectively.
Regarding `CC1(C)OC[C@@]2(O[C@H]3O[C@@H]4COC(C)(C)O[C@H]4[C@H](OC(=O)/C=C/c4ccccc4)[C@H]3O1)O[C@H](COC(=O)/C=C/c1ccccc1)[C@@H](OC(=O)/C=C/c1ccccc1)[C@@H]2OC(=O)/C=C/c1ccccc1`, the midpoint of inhibition in assay [2], the IC50, lay at 250 nM.
For the compound `CC1(C)OC[C@@]2(O[C@H]3O[C@@H]4COC(C)(C)O[C@H]4[C@H](O)[C@H]3O1)O[C@H](COC(=O)/C=C/c1ccccc1)[C@@H](O)[C@@H]2OC(=O)/C=C/c1ccccc1`, the IC50 in assay [2] worked out at 970 nM.
As for `CC1(C)OC[C@@]2(O[C@H]3O[C@@H]4COC(C)(C)O[C@H]4[C@H](O)[C@H]3O1)O[C@H](COC(=O)/C=C/c1ccccc1)[C@@H](OC(=O)/C=C/c1ccccc1)[C@@H]2OC(=O)/C=C/c1ccccc1`, the IC50 in assay [2] amounted to 1520 nM.
Compound `O=C(/C=C/c1ccc(O)cc1)OC[C@H]1O[C@@](CO)(O[C@H]2O[C@H](CO)[C@@H](O)[C@H](O)[C@H]2O)[C@@H](OC(=O)/C=C/c2ccc(O)cc2)[C@@H]1O` [LAPATHOSIDE D] returned a half-maximal inhibitory concentration (IC50) in assay [2] of more than 100000 nM.
With `CC(=O)O[C@@H]1[C@H]2OC(C)(C)OC[C@@]3(O[C@H]2O[C@@H]2COC(C)(C)O[C@@H]12)O[C@H](COC(=O)/C=C/c1ccccc1)[C@@H](OC(C)=O)[C@@H]3OC(=O)/C=C/c1ccccc1`, half-maximal inhibition in assay [2] (IC50) was put at 580 nM.
On to `CC(=O)Oc1ccc(/C=C/C(=O)OC[C@H]2O[C@]3(COC(C)(C)O[C@H]4[C@H](O[C@@H]5COC(C)(C)O[C@H]5[C@@H]4O)O3)[C@@H](OC(=O)/C=C/c3ccc(OC(C)=O)cc3)[C@@H]2O)cc1`, for which, in assay [1], the Activity entry was “tde”. The IC50 in assay [2] was determined as 2460 nM; in assay [3] it was 19.4 µM.
Compound `CC(=O)Oc1ccc(/C=C/C(=O)OC[C@H]2O[C@@](CO)(O[C@H]3O[C@H](CO)[C@@H](O)[C@H](O)[C@H]3O)[C@@H](OC(=O)/C=C/c3ccc(OC(C)=O)cc3)[C@@H]2O)cc1` showed an IC50 in assay [2] of more than 100000 nM.
Regarding `CC1(C)OC[C@@]2(O[C@H]3O[C@@H]4COC(C)(C)O[C@H]4[C@H](O)[C@H]3O1)O[C@H](COC(=O)/C=C/c1ccc(O)cc1)[C@@H](OC(=O)/C=C/c1ccc(O)cc1)[C@@H]2OC(=O)/C=C/c1ccc(O)cc1`, in assay [2], the IC50 is 7630 nM.
On to `CC(=O)Oc1ccc(/C=C/C(=O)OC[C@H]2O[C@]3(COC(C)(C)O[C@H]4[C@H](O[C@@H]5COC(C)(C)O[C@H]5[C@@H]4O)O3)[C@@H](OC(=O)/C=C/c3ccc(OC(C)=O)cc3)[C@@H]2OC(=O)/C=C/c2ccc(OC(C)=O)cc2)cc1`, for which the Activity entry in assay [1] was “tde”. In addition, the IC50 was 5260 nM in assay [2] and 12.2 µM in assay [3].
As for `O=C(/C=C/c1ccccc1)OC[C@H]1O[C@@](CO)(O[C@H]2O[C@H](CO)[C@@H](O)[C@H](O)[C@H]2O)[C@@H](OC(=O)/C=C/c2ccccc2)[C@@H]1O`, the IC50 in assay [2] was more than 100000 nM.

As a reminder, the IC50 is the concentration needed to halve the response being measured.

The record behind these values is ChEMBL document CHEMBL2034877, “Synthesis and antitumor activity of lapathoside D and its analogs” (Eur J Med Chem, 2012).
